In ChEMBL document CHEMBL1781951, “Theonellasterols and conicasterols from Theonella swinhoei. Novel marine natural ligands for human nuclear receptors” (J Med Chem, 2011) one finds inhibition and Activity data, which are given here for 9 compounds.

Calls of active or inactive are those of the source. No cut-off for these calls is given here.

One assay deals with T1, Bile acid receptor (Homo sapiens) (UniProt Q96RI1).
T1 sequence (whole entry): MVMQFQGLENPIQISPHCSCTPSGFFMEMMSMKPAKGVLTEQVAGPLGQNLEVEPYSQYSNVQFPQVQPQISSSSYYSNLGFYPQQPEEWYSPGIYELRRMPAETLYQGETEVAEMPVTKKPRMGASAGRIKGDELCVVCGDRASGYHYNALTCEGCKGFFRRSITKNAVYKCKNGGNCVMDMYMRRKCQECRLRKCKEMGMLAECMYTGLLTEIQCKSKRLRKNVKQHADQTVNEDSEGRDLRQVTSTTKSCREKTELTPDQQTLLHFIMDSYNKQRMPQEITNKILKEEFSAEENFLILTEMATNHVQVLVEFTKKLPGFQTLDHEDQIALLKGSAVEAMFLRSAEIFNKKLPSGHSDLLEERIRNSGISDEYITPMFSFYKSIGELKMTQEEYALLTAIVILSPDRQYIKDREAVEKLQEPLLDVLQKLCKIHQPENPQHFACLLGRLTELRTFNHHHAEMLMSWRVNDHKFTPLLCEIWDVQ
Description: Antagonist activity at human FXR expressed in HepG2 cells assessed as inhibition of CDCA-induced transactivation at 50 uM after 18 hrs by luciferase reporter gene assay. (In general: A reporter such as luciferase makes a cellular process visible.)
`C=C1[C@@H](O)CC[C@@]2(C)[C@H]1C[C@@H](O)C1=C3[C@H](O)C[C@H]([C@H](C)CC[C@H](CC)C(C)C)[C@@]3(C)CC[C@@H]12`: the inhibition result was “Active”.
The same measure, in the same setting: with `C=C1[C@@H](O)CC[C@]2(C)C3=C(CC[C@@H]12)[C@]1(O)[C@@H](O)C[C@H]([C@H](C)CC[C@H](CC)C(C)C)[C@@]1(C)C[C@H]3O` the entry was “inactive”; with `C=C1[C@@H](O)CC[C@]2(C)C3=CC[C@@]4(C)C(=CC[C@@H]4[C@H](C)CC[C@H](CC)C(C)C)C3=CC[C@@H]12`, “Active”.
The same measure, in the same setting: the value for `C=C1[C@@H](O)CC[C@]2(C)C3=C(CC[C@@H]12)[C@]1(O)[C@@H](O)C[C@H]([C@H](C)CC[C@H](CC)C(C)C)[C@@]1(C)C[C@@H]3O` was “Active”; that for `C=C1[C@@H](O)CC[C@]2(C)C3=CC[C@@]4(C)C(=CC[C@@H]4[C@H](C)CC[C@@H](C)C(C)C)C3=CC[C@@H]12` was “Active”; that for `C=C1[C@@H](O)CC[C@@]2(C)[C@H]1CCC1=C3[C@H](O)C[C@H]([C@H](C)CC[C@H](CC)C(C)C)[C@@]3(C)CC[C@@]12OC` was “inactive”.
The same measure, in the same setting: the value for `C=C1[C@@H](O)CC[C@@]2(C)[C@H]1CCC1=C3[C@H](O)C[C@H]([C@H](C)CC[C@H](CC)C(C)C)[C@@]3(C)CC[C@@]12O` was “Active”; that for `C=C1[C@@H](O)CC[C@@]2(C)[C@H]1CCC1=C3[C@H](O)C[C@H]([C@H](C)CC[C@@H](C)C(C)C)[C@@]3(C)CC[C@@]12O` was “Active”.
Consider `C=C1[C@@H](O)CC[C@]2(C)C3=C(CC[C@@H]12)[C@@H]1C(=O)C[C@H]([C@H](C)CC[C@H](CC)C(C)C)[C@@]1(C)CC3`, for which the inhibition result is “Active”.

A further assay has as its target T1, Bile acid receptor (Homo sapiens). The assay is described as follows: Partial agonist activity at human FXR expressed in human HepG2 cells assessed as induction of transactivation at 10 uM after 18 hrs by luciferase reporter gene assay. In kind it is functional, cell-based. An outline of the steps: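 HepG2 cells (5 × 10^5 cells/well) were transiently transfected using Fugene HD with pSG5-FXR, pSG5-RXR, pCMV-β-gal and a p(hsp27)-TK-LUC reporter carrying the hsp27 IR1 FXR response element. At 48 h post-transfection, cells were stimulated 18 h with test agent at 10 μM; 10 μM CDCA served as reference. Luciferase was normalized to β-gal; P < 0.05 vs untreated, n = 4.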
As for `C=C1[C@@H](O)CC[C@@]2(C)[C@H]1C[C@@H](O)C1=C3[C@H](O)C[C@H]([C@H](C)CC[C@H](CC)C(C)C)[C@@]3(C)CC[C@@H]12`, the result was inactive.
Same read-out and setting: with `C=C1[C@@H](O)CC[C@]2(C)C3=C(CC[C@@H]12)[C@]1(O)[C@@H](O)C[C@H]([C@H](C)CC[C@H](CC)C(C)C)[C@@]1(C)C[C@H]3O` the entry was “inactive”.
The same measure, in the same setting: with `C=C1[C@@H](O)CC[C@]2(C)C3=CC[C@@]4(C)C(=CC[C@@H]4[C@H](C)CC[C@H](CC)C(C)C)C3=CC[C@@H]12` the entry was “inactive”; with `C=C1[C@@H](O)CC[C@]2(C)C3=C(CC[C@@H]12)[C@]1(O)[C@@H](O)C[C@H]([C@H](C)CC[C@H](CC)C(C)C)[C@@]1(C)C[C@@H]3O`, “Active”; with `C=C1[C@@H](O)CC[C@]2(C)C3=CC[C@@]4(C)C(=CC[C@@H]4[C@H](C)CC[C@@H](C)C(C)C)C3=CC[C@@H]12`, “inactive”.
On the same count and under the same terms, the value for `C=C1[C@@H](O)CC[C@@]2(C)[C@H]1CCC1=C3[C@H](O)C[C@H]([C@H](C)CC[C@H](CC)C(C)C)[C@@]3(C)CC[C@@]12OC` was “inactive”; that for `C=C1[C@@H](O)CC[C@@]2(C)[C@H]1CCC1=C3[C@H](O)C[C@H]([C@H](C)CC[C@H](CC)C(C)C)[C@@]3(C)CC[C@@]12O` was “inactive”; that for `C=C1[C@@H](O)CC[C@@]2(C)[C@H]1CCC1=C3[C@H](O)C[C@H]([C@H](C)CC[C@@H](C)C(C)C)[C@@]3(C)CC[C@@]12O` was “inactive”.
As to `C=C1[C@@H](O)CC[C@]2(C)C3=C(CC[C@@H]12)[C@@H]1C(=O)C[C@H]([C@H](C)CC[C@H](CC)C(C)C)[C@@]1(C)CC3`, the outcome was inactive.

For another assay the target is unchanged. The assay is described as follows: Agonist activity at human FXR expressed in human HepG2 cells assessed as induction of OSTalpha mRNA expression at 50 uM by quantitative RT-PCR analysis. In kind it is functional, cell-based. Put shortly:
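HepG2 cells were primed with 10 μM CDCA alone or with 50 μM test agent. cDNA (50 ng template) was amplified by SYBR Green qPCR with 0.2 μM of each primer over 40 cycles (95/55/72 °C) in triplicate. Expression was normalized to GAPDH and reported as 2^ΔΔCT relative to untreated cells.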
`C=C1[C@@H](O)CC[C@]2(C)C3=C(CC[C@@H]12)[C@]1(O)[C@@H](O)C[C@H]([C@H](C)CC[C@H](CC)C(C)C)[C@@]1(C)C[C@@H]3O`: the result was Active.
